Source: PubChem (The Scripps Research Institute Molecular Screening Center)
OX1R antag-1: OX1R (HCRTR1) antagonists, primary screen, fluorescence, CHO/OX1R cells, Fluo-8 calcium, orexin A; Orexin/Hypocretin receptor type 1 (Homo sapiens), O43613; Fluo-8 calcium fluorescence; inhibition, % at 5 µM; hit rate 0.43% among 330,000;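 active = inhibition above its plate's threshold, mean inhibition of all tested compounds on the plate plus 3 SD, cut at about 37% in these data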
Target sequence (O43613 whole entry, looked up): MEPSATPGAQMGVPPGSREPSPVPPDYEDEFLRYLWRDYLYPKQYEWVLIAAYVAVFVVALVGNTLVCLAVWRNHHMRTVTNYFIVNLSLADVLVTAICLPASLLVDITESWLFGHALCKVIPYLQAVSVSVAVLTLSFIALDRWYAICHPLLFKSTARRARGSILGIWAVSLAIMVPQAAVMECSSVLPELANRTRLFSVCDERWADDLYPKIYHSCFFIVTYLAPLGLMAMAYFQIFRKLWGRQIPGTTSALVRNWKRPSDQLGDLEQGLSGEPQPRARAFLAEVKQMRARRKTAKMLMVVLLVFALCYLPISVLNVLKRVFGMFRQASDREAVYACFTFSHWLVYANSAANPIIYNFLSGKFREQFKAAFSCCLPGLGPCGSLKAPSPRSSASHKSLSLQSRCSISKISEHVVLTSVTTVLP
CHO parental Ca: ATP-evoked calcium signal inhibitors, parental CHO, primary screen, counter-screen for OX1R antagonist project, cell-based, fluorescence, Fluo-8 calcium dye; hit rate 0.63% among 330,000; inhibition, % at 5.6 µM; parental CHO-K1, ATP-induced calcium, Fluo-8 fluorescence;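 active = inhibition above that plate's mean sample inhibition plus 3 SD, cut at about 26% in these data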
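Test system: parental CHO cells; detection: calcium-sensitive Fluo-8 fluorescence; evaluation: percent inhibition of calcium signal; also added: ATP as calcium-mobilizing challenge; repeats: one well per compound; control set: ATP-challenged DMSO wells low, unchallenged DMSO wells high; compound: single nominal dose of 5.6 µM per compound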
M1 ag parental: counter-screen for M1 agonists: effect in parental CHO-K1 cells | hit rate 0.48% among 360,000 | activation, % at 3 µM | Fluo-8 calcium fluorescence; scaled to maximal ATP response, vehicle zero; in the data active = activation above about 15%;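 also: untransfected CHO-K1 host cells lacking M1 receptor as counterscreen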
CHO-K1 Ca antag: M1 antagonist counterscreen hit in parental CHO-K1 cells | ATP-induced calcium, Fluo-8 fluorescence | inhibition, % at 3 µM | hit rate 0.6% among 360,000 | AID 602250;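 active = inhibition above a per-plate cutoff, the plate's mean sample inhibition plus 3 SD, cut at about 24% in these data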
OX1R antag-2: antagonists of human orexin 1 receptor (OX1R); OX1R-expressing cells, FRET antagonist read-out; hit rate 1.8% among 330,000; inhibition, % at 6.6 µM; Orexin/Hypocretin receptor type 1 (Homo sapiens), O43613; in the data active = inhibition mostly above about 38%, no sharp cut-off; inactive = mostly below about 40%
CHO-K1 Ca PAM: nonselective calcium activators in parental CHO-K1 cells, primary screen, counter-screen for M1 PAM project, cell-based, Fluo-8 calcium fluorescence, full deck, 1536-well | AID 602247, 2012 | ATP EC20; 0% at ATP EC20, 100% at ATP max | hit rate 0.02% among 360,000 | activation, % at 3 µM;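 active = activation above the run cutoff, the mean activation of all test compounds plus 3 SD, cut at about 40% in these data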;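 also: peak over basal fluorescence ratio in a 140 s read after ATP addition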
Of the large screens only hits and unclear results are named; the others gave an inactive call. The list is not random: actives were taken first. Their share in the collection is about 2.9%.

O=C(Nn1c(C2CCCCC2)nc2ccccc2c1=O)c1ccc([N+](=O)[O-])cc1	CHO-K1 Ca antag 24.4
N#CC1=C(N)SC(N)=C(C#N)C1Cc1ccccc1	OX1R antag-2 38.7
COc1cccc(C(=O)NNc2c3ccccc3nc3ccccc23)c1	OX1R antag-2 41.7
Cc1ccc(S(=O)(=O)N(CC(=O)Nc2ccccc2C(=O)O)c2ccccc2)cc1	M1 ag parental 16
Cc1cc(Nc2ccccc2)nn1C(=O)c1ccccc1	none
COc1ccc(OC)c(N(CC(=O)NCCSCc2ccco2)S(=O)(=O)c2ccccc2)c1	OX1R antag-2 51
Cc1ccc(OCCCCNC2CCCC(C)C2C)c(C)c1 (stereo not drawn)	none
O=C(Nc1ccc(F)cc1F)c1ccc2ncsc2c1	none
O=[N+]([O-])c1ccc(C=CC=Cc2ccccc2)cc1	none (no result: OX1R antag-1, CHO parental Ca, OX1R antag-2)
CC(C)(C)OC(=O)N1CCC[C@H]1C(=O)Nc1ccc(C#N)cc1	none
CCN(CC)S(=O)(=O)c1ccc(N2CC(C(=O)NC3(C)CCS(=O)(=O)C3)CC2=O)cc1 (stereo not drawn)	none
CCOc1ccc(CCNC(=O)c2nnn(CC(=O)Nc3ccc(OC)cc3)c2N)cc1OCC	none
Cc1ccc2c(c1)CC(C)N2S(=O)(=O)c1nnc(NC(=O)CC(C)C)s1 (stereo not drawn)	none
O=C(COC(=O)COc1ccccc1)Nc1ncc([N+](=O)[O-])s1	OX1R antag-2 43
Cc1onc(-c2ccccc2)c1C(=O)NNC(=S)NC(=O)c1ccc(Br)cc1	M1 ag parental 65
Cc1ccc(C(=O)NNC(=S)NC(=O)c2ccc(Cl)cc2)cc1	OX1R antag-1 71, CHO parental Ca 34, M1 ag parental 102
O=C(Cn1cnnn1)NC1CCCN(Cc2ccccc2F)C1 (stereo not drawn)	none
CCOc1ccc(NC(=S)N2CCN(S(=O)(=O)c3ccc(OC)cc3)CC2)cc1	none (no result: OX1R antag-1, CHO parental Ca, OX1R antag-2)
CCOc1ccc(C(=O)OCC(=O)Nc2ccc(SC(F)F)cc2)cc1OCC	CHO parental Ca 25.2
COc1ccc(Cl)cc1-c1nc(-c2ccc(NC(=O)c3ccncc3)cc2)no1	none
O=c1sc2ccccc2c(N2CCOCC2)c1[N+](=O)[O-]	none
O=C(c1cccs1)N1C[C@H](n2cc(C3CC3)nn2)[C@@H](O)C[C@@H]1c1ccc(Cl)cc1	none (no result: OX1R antag-1, CHO parental Ca, OX1R antag-2)
O=C(c1cc(COc2cccc(C(F)(F)F)c2)on1)N1CCC(Oc2cccnc2)CC1	CHO parental Ca 39, CHO-K1 Ca antag 24
Cc1cccc(N2CCN(C(=O)CSCc3c(C)noc3C)CC2)c1C	CHO parental Ca 46
CCC(Oc1ccccc1)C(=O)NCCOC (stereo not drawn)	none
CC1(C(=O)NS(=O)(=O)c2ccc3ccccc3c2)CCN1C(=O)CC1CCCCC1 (stereo not drawn)	none (no result: OX1R antag-1, CHO parental Ca, OX1R antag-2)
COc1cc(/C=N/NC(=O)Cc2ccccc2)cc([N+](=O)[O-])c1O	OX1R antag-2 54
O=C(OCCCN=C1NS(=O)(=O)c2ccccc21)c1ccc([N+](=O)[O-])cc1	OX1R antag-2 50.9
N#C/C(=C\c1ccc(N2CCCCC2)o1)C(=O)Nc1cccc(Br)c1	OX1R antag-1 92, CHO parental Ca 83, M1 ag parental 54, CHO-K1 Ca antag 58
CC(C)c1c(O)ccc2c1CC[C@H]1C(C)(C)CCC[C@]21C	CHO-K1 Ca antag 26.5 (no result: OX1R antag-1, CHO parental Ca, OX1R antag-2)
Cc1cccc(OCC(=O)Nc2ccc3oc(=O)ccc3c2)c1C	CHO parental Ca 50
Cc1ccc(F)c(N=Cc2c(O)c3ccccc3oc2=O)c1	OX1R antag-2 51
CC(=O)c1ccc(NC(=S)NCc2ccc(Cl)cc2Cl)cc1	OX1R antag-1 40, CHO parental Ca 40, M1 ag parental 16
CC1(C(=O)NNC(=O)c2ccc([N+](=O)[O-])cc2)CC1(Br)Br (stereo not drawn)	none
Cc1ccc(C)c2c1cc(C)c1nnc(SCC(=O)Nc3nc4c(s3)CCCC4)n12	none
COc1ccc(C2/C=C\CN(C(=O)CC(C)(C)C)CC(=O)N2Cc2ccc(F)cc2)cc1 (stereo not drawn)	none
Cc1ccc(Cl)cc1N1CCN(C(=O)CCS(=O)(=O)c2ccc3c(c2)NC(=O)CO3)CC1	M1 ag parental 15
CCCC(C(=O)Nc1ccc(C)c(S(=O)(=O)N2CCOCC2)c1)c1ccccc1 (stereo not drawn)	none
CCc1nc(N2CCN(C(=O)c3ccco3)CC2)c2oc3ccccc3c2n1	OX1R antag-2 51
c1ccc(C2Nc3ccccc3C3OCCCC23)cc1 (stereo not drawn)	none
C=CCn1c(C)cc(-c2csc(NC(=O)CCc3nc4ccccc4c(=O)[nH]3)n2)c1C	none
Cc1cc(NC(=O)C2CC(=O)N(c3cccc(Cl)c3)C2)no1 (stereo not drawn)	M1 ag parental 16
COc1ccc(CCNc2nc(-c3ccncc3)cs2)cc1OC	none
CC(=O)Nc1ccc(OCC(=O)Nc2ccc(Cl)c(S(=O)(=O)N3CCOCC3)c2)cc1	OX1R antag-1 54, CHO parental Ca 29
COc1ccc(C(=O)c2cnc(/N=C/N(C)C)s2)cc1	CHO-K1 Ca antag 33, OX1R antag-2 46
Cc1cccc(NC(=O)c2ccc([N+](=O)[O-])o2)c1C	OX1R antag-2 76.1
COCCn1c(-c2ccccc2)csc1=Nc1cccnc1	none
COc1ccc(Cn2c(=N)c(C(=O)NCC3CCCO3)cc3c(=O)n4ccccc4nc32)cc1 (stereo not drawn)	OX1R antag-2 61.1
COc1cccc(-c2nc(NC3CCCC3)c3ccccc3n2)c1O	none
C=CCn1c(C(C)C)nc2ccccc21	M1 ag parental 18
COc1ccc(C(=O)Oc2ccc3ccc(=O)oc3c2)cc1	none
O=C(NCCc1ccc(Cl)cc1)Nc1ccc(Cl)cc1	none
O=C(NNc1nc2ccccc2s1)c1ccccc1F	none
Cc1cc2oc(=O)cc(-c3ccccc3)c2c(C)c1-c1ccc(C#N)cc1	none
FC(F)(F)c1nnc2c(Sc3ccc(Cl)cc3)nc3ccccc3n12	CHO-K1 Ca antag 39
COc1ccc(CCNC(=O)CCC(=O)c2cccs2)cc1OC	CHO-K1 Ca antag 28
O=C(/C=C/c1ccc([N+](=O)[O-])s1)N1CCCCC1	OX1R antag-2 74
CC1C(=O)N(Cc2cn(Cc3ccco3)nn2)CCS(=O)(=O)N1Cc1ccc(-c2ccccc2)cc1 (stereo not drawn)	none (no result: OX1R antag-1, CHO parental Ca, OX1R antag-2)
CCOC(=O)C1=C(C)NC(C)=C(C(=O)OCC)C1C(=O)OCC(=O)NCc1ccccc1OC	OX1R antag-2 45
Cc1ccc(S(=O)(=O)NNC(=O)c2c(O)c3ccccc3[nH]c2=O)cc1	M1 ag parental 16
O=C1CCN(Cc2ccccc2)C(=S)N1	none (no result: OX1R antag-1, CHO parental Ca, OX1R antag-2)
CCc1ccc(C2C(C#N)=C(N)SC(N)=C2C#N)cc1	M1 ag parental 21.4
Cc1ccc(NC(=S)N2CC(C)OC(C)C2)cc1C (stereo not drawn)	none (no result: OX1R antag-1, CHO parental Ca, OX1R antag-2)
